Measured values as given in ChEMBL document CHEMBL5678818, “Discovery of potent SOS1 inhibitors that block RAS activation via disruption of the RAS-SOS1 interaction” (Proc Natl Acad Sci U S A, 2019).
“And” between values parts separate entries of the source, which are not always exact repeats. Equal entries are not always repeated.

Tests used:
[1] = biological target: T1, Son of sevenless homolog 1 (Homo sapiens) (UniProt Q07889); assay: Binding affinity to N-terminal His10-tagged wild-type recombinant human SOS1 catalytic domain (564 to 1049 residues) expressed in Escherichia coli assessed as change in enthalpy by ITC analysis
T1 sequence (whole entry): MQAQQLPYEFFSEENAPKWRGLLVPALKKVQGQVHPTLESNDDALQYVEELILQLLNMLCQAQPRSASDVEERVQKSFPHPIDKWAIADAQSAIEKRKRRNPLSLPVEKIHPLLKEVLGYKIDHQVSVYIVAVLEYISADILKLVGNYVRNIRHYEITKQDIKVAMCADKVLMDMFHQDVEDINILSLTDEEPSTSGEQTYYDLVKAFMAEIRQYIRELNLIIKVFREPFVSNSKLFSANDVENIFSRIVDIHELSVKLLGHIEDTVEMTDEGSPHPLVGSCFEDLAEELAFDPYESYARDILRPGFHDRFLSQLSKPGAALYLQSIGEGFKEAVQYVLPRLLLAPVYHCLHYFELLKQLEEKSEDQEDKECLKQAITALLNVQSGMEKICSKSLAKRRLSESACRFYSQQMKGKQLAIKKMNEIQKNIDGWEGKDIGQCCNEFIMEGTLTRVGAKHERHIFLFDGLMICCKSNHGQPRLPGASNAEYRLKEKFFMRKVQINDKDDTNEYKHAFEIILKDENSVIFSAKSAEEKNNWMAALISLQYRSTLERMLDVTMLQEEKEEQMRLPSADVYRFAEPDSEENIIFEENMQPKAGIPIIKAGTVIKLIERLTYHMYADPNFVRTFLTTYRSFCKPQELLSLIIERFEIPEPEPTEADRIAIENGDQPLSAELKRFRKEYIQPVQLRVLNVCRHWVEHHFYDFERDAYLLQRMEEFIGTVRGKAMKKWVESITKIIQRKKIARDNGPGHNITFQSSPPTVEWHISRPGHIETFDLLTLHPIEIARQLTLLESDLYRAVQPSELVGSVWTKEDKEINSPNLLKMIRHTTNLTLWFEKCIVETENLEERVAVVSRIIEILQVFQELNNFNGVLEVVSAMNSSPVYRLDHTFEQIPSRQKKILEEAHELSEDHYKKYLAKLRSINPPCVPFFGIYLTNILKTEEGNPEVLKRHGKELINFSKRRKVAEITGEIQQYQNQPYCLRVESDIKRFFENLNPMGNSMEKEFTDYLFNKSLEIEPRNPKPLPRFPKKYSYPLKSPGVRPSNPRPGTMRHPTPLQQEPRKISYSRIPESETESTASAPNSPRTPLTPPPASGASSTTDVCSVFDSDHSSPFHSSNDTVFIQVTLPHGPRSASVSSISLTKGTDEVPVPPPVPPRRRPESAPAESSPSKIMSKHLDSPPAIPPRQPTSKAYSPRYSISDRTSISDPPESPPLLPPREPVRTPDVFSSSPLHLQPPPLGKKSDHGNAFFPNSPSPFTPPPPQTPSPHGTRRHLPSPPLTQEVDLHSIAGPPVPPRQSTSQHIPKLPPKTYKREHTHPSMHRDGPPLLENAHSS
In short: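 SOS1cat was titrated into a solution of the test ligand. Integrated injection enthalpies were plotted against the protein-to-compound molar ratio and fitted to derive the thermodynamic binding parameters.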

[2] = biological target: Serine/threonine-protein kinase B-raf (Homo sapiens) (UniProt P15056); assay: Inhibition of BRAF (unknown origin) assessed as residual activity at 1000 nM by KINOMEscan analysis relative to control
[3] = biological target: Mitogen-activated protein kinase 4 (Homo sapiens) (UniProt P31152); assay: Inhibition of ERK4 (unknown origin) assessed as residual activity at 1000 nM by KINOMEscan analysis relative to control
[4] = biological target: T2, SNF-related serine/threonine-protein kinase (Homo sapiens) (UniProt Q9NRH2); assay: Inhibition of SNRK (unknown origin) assessed as residual activity at 1000 nM by KINOMEscan analysis relative to control
T2 sequence (whole entry): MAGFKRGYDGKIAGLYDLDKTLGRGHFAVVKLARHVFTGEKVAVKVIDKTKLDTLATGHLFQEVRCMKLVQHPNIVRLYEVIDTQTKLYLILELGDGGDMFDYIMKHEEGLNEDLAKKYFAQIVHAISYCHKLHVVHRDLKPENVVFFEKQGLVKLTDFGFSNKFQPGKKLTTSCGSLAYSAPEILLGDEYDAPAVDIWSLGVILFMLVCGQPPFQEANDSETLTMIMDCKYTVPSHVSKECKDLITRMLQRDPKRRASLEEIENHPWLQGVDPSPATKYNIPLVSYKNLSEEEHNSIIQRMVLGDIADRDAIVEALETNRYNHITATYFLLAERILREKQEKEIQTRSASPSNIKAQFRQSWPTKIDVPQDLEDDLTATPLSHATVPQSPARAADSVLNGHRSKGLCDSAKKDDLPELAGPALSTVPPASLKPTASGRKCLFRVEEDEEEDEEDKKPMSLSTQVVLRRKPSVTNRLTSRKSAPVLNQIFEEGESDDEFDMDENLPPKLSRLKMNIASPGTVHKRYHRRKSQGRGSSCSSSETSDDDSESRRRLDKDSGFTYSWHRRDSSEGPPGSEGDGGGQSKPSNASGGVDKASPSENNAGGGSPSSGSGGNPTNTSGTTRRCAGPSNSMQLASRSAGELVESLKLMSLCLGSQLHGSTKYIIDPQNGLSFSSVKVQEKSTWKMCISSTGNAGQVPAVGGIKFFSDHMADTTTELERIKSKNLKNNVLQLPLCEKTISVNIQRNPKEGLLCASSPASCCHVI

Sequence of Mitogen-activated protein kinase 4 (Homo sapiens) (P31152 whole entry): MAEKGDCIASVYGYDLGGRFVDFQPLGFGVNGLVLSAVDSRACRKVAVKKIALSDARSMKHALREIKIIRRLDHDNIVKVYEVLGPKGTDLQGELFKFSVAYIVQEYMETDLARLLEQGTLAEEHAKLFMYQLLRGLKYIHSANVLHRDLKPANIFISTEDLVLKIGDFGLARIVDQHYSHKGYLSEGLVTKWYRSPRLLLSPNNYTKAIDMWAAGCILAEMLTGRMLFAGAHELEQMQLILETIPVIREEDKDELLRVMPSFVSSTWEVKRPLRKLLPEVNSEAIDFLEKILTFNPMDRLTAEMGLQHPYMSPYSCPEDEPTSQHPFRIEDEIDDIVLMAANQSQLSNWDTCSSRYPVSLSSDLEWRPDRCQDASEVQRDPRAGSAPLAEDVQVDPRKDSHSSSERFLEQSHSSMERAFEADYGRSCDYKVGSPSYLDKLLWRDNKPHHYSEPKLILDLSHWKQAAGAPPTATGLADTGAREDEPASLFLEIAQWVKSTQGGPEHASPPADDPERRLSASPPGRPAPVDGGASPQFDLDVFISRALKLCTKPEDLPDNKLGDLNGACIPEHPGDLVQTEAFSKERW
Sequence of Serine/threonine-protein kinase B-raf (Homo sapiens) (P15056 whole entry): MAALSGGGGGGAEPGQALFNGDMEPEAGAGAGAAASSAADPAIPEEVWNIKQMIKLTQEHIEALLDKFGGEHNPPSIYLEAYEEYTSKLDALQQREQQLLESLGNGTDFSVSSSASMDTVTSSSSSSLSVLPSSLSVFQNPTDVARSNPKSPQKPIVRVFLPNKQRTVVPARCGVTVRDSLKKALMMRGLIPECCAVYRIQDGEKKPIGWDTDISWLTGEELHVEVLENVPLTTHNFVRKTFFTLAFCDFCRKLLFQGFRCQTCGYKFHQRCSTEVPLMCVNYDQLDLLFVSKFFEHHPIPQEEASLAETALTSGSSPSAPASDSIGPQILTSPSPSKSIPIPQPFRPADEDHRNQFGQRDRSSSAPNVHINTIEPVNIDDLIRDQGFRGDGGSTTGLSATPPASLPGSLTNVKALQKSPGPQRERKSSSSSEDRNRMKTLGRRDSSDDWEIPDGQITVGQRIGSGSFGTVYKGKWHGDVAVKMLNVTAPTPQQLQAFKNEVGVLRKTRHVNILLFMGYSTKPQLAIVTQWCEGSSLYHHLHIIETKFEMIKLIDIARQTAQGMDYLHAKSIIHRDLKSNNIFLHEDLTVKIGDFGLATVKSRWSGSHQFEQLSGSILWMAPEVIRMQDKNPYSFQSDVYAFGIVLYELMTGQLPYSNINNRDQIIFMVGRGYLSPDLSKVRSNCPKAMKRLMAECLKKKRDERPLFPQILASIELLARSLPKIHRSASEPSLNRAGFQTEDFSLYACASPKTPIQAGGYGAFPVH

SMILES | deltaH [1] | Activity [2] [%] | Activity [3] [%] | Activity [4] [%]
CNCc1ccccc1-c1csc([C@@H](C)Nc2nc(C)nc3cc(OC)c(OC)cc23)c1 [BAY-293] | -16.1 kcal/mol and -17.9 kcal/mol | – | – | –
COc1cc2nc(C)nc(N[C@H](C)c3cccc(-c4cn[nH]c4)c3)c2cc1OC | – | 75 | 92 | 95
COc1cc2ncnc(N[C@H](C)c3cccc4ccccc34)c2cc1OC | -14.1 kcal/mol | 91 | 89 | 92
